Data reported in ChEMBL document CHEMBL4118126, “An orally available, brain-penetrant CAMKK2 inhibitor reduces food intake in rodent model” (Bioorg Med Chem Lett, 2018).
≈ marks a conversion by molar mass, not a printed value.

Legend:
[1] = target: Calcium/calmodulin-dependent protein kinase kinase 2 (Homo sapiens, UniProt Q96RR4); experiment: Inhibition of full-length human GST-tagged CAMKK2 using 5FAM-AKPKGNKDYHLQTCCGSLAYRRR-amide as substrate preincubated for 30 mins followed by substrate addition measured after 120 mins by fluorescence polarization assay
Chain of Calcium/calmodulin-dependent protein kinase kinase 2 (Homo sapiens, UniProt Q96RR4) (Q96RR4 whole entry): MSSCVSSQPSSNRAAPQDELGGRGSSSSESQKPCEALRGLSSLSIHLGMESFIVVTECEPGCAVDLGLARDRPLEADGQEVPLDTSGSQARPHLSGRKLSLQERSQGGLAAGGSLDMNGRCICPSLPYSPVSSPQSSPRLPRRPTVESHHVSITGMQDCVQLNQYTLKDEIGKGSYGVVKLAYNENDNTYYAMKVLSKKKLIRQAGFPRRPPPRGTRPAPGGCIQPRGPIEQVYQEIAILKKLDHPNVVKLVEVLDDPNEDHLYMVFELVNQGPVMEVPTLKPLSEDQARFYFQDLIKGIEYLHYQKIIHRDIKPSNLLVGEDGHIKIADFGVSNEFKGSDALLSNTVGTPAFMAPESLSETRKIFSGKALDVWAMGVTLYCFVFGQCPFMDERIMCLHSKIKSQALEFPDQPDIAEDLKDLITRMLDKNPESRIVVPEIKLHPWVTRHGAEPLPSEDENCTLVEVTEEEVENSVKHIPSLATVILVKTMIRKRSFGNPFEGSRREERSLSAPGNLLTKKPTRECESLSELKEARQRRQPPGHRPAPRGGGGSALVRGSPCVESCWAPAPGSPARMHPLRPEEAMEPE

[2] = target: Calcium/calmodulin-dependent protein kinase kinase 2 (Mus musculus, UniProt Q8C078); experiment: Inhibition of CAMKK2 in mouse N39 cells assessed as decrease in AMPKalpha phosphorylation at T172 preincubated for 80 mins followed by […] addition by ELISA; assay type: cell-based
Chain of Calcium/calmodulin-dependent protein kinase kinase 2 (Mus musculus, UniProt Q8C078) (Q8C078 whole entry): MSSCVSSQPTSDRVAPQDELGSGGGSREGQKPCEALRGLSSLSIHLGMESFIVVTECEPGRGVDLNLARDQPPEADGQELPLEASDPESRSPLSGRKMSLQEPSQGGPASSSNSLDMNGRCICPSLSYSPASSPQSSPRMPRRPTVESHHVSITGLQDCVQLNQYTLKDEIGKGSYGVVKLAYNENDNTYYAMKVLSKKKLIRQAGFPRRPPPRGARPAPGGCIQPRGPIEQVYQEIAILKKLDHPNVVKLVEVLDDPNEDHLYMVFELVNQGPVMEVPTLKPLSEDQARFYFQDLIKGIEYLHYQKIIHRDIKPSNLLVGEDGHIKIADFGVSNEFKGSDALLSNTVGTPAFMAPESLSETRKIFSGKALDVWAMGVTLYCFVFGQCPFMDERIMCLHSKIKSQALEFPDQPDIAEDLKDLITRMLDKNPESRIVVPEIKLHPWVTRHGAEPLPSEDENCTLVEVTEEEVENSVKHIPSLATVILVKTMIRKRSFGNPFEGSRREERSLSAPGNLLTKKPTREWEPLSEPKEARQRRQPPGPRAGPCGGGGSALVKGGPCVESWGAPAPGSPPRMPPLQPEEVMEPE
In short: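 Mouse N39 cells seeded ~1000 cells/well, cultured overnight at 37°C, 5% CO2, then exposed to compound in DMSO for 80 min before ionomycin stimulation ([…] as added). Cells were lysed in extraction buffer for 30 min on ice, then diluted into ice-cold lysis buffer containing protease and phosphatase inhibitors for MSD read-out.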

[3] = Solubility of the compound in pH 7.4 phosphate buffer saline after 1 hr by chemiluminescence nitrogen detection method; assay type: physicochemical; conditions: phosphate buffered saline
In short: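 Kinetic solubility: 10 mM DMSO stock diluted 1:20 into 10 mM phosphate-buffered saline pH 7.4, equilibrated 1 h at RT, filtered, and filtrate quantified by calibrated flow-injection chemiluminescent nitrogen detection.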

[4] = target: Mitogen-activated protein kinase 8 (Homo sapiens, UniProt P45983); experiment: Inhibition of JNK1 (unknown origin)
Chain of Mitogen-activated protein kinase 8 (P45983 whole entry): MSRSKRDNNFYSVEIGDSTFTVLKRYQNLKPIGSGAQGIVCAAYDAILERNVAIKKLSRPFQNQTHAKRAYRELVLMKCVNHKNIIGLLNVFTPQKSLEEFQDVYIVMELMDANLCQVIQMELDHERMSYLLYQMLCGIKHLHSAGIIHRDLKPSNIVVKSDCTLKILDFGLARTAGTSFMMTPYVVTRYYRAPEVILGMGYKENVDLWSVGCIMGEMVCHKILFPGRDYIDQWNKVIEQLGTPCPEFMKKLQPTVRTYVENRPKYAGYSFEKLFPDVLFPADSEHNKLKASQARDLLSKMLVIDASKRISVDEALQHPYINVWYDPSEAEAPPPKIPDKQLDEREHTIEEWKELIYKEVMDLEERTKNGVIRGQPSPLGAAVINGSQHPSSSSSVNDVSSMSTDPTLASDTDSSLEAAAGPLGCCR

[5] = target: T1, Inhibitor of nuclear factor kappa-B kinase subunit alpha (Homo sapiens, UniProt O15111); experiment: Inhibition of IKK1 (unknown origin)
T1 sequence (O15111 whole entry): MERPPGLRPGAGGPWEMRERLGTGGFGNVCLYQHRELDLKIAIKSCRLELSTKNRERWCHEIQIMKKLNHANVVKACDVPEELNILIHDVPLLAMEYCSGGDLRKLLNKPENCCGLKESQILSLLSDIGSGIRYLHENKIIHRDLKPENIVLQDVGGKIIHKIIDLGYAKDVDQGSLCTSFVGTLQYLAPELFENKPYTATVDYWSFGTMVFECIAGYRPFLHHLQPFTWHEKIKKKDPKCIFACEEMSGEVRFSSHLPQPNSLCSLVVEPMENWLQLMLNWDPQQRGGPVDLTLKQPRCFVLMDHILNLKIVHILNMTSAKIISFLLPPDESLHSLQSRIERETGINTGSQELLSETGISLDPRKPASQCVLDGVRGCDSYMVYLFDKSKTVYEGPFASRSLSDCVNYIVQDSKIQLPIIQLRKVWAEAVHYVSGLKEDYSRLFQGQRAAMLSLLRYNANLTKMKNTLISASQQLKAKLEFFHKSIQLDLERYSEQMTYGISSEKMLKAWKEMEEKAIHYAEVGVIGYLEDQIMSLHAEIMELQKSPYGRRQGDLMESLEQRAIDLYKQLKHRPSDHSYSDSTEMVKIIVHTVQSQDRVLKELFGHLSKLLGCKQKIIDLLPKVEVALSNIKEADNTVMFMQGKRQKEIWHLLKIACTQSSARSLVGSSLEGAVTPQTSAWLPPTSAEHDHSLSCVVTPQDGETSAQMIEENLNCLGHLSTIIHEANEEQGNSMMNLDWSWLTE

[6] = target: Insulin receptor (Homo sapiens, UniProt P06213); experiment: Inhibition of INSR (unknown origin)
Chain of Insulin receptor (P06213 28-758 limits assumed): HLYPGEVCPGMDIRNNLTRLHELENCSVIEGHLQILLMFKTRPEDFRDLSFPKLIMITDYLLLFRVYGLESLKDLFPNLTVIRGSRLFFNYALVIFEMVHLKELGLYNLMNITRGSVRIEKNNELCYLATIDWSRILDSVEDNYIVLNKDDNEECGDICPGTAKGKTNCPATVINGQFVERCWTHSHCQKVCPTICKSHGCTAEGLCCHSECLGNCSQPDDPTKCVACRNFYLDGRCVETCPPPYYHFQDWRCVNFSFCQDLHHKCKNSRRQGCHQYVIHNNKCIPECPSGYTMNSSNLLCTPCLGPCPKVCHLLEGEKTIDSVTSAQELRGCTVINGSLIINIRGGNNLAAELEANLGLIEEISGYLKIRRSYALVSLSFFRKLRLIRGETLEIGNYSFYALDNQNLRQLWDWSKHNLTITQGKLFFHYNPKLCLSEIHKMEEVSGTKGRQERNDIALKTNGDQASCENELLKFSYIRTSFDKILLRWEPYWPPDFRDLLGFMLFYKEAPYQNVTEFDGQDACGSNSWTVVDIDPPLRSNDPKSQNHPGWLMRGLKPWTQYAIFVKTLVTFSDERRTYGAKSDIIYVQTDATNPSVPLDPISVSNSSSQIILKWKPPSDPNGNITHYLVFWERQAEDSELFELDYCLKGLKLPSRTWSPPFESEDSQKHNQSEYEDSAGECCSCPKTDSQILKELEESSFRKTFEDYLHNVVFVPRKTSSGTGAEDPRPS
Chain of Insulin receptor (P06213 763-1382 limits assumed): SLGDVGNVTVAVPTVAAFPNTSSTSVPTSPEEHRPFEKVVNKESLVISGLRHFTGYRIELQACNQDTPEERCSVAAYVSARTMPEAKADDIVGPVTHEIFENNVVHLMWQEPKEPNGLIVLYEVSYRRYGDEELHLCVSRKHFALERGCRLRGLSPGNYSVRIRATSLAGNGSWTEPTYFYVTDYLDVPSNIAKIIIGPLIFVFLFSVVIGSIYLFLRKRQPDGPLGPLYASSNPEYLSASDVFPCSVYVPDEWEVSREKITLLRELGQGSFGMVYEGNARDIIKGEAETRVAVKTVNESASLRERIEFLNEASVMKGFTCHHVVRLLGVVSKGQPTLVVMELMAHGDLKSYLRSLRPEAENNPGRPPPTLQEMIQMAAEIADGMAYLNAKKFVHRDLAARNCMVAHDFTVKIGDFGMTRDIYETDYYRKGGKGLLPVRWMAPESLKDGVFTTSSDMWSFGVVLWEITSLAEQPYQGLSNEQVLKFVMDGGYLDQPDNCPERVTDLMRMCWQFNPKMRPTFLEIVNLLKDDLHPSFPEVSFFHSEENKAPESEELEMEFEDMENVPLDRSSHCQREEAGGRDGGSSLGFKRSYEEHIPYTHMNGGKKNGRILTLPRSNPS

[7] = target: T2, Aurora kinase A (Homo sapiens, UniProt O14965); experiment: Inhibition of aurora A (unknown origin)
T2 sequence (O14965 whole entry): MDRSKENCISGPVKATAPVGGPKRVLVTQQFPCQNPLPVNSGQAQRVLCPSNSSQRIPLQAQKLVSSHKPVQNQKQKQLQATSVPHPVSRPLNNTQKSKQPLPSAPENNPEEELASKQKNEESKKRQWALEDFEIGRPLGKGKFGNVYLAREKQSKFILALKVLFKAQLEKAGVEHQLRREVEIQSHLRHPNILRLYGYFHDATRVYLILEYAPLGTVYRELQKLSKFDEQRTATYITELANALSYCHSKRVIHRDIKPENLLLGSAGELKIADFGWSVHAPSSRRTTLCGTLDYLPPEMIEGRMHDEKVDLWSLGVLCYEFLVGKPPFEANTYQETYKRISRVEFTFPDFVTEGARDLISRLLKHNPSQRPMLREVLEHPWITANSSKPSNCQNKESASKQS

[8] = target: T3, Discoidin domain-containing receptor 2 (Homo sapiens, UniProt Q16832); experiment: Inhibition of DDR2 (unknown origin)
T3 sequence (Q16832 whole entry): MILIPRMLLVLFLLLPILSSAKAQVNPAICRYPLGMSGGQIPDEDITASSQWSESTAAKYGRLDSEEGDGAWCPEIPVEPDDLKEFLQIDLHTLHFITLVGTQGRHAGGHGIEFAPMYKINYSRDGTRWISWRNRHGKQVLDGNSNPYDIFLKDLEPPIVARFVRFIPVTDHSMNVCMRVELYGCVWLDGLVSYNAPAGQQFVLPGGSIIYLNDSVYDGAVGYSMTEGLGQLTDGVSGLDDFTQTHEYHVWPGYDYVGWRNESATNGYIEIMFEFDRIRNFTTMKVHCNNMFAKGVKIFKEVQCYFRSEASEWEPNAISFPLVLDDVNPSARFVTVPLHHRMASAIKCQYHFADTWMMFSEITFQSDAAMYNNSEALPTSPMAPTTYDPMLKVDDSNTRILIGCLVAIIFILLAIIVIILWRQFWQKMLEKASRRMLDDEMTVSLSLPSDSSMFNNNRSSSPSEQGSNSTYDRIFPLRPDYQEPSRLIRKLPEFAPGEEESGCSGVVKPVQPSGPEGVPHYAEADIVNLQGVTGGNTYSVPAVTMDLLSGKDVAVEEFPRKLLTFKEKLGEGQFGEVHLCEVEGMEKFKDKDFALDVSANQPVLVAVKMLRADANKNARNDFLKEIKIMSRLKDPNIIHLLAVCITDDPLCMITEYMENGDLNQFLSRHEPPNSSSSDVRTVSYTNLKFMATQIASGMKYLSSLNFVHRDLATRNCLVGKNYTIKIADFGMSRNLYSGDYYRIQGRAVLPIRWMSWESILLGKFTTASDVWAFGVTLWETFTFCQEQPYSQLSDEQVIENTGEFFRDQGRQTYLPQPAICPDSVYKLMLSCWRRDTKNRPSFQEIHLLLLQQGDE

[9] = Cmax in CD rat at 30 mg/kg, po; assay type: ADME, organism-based; parameters: dose 30 mg/kg, route oral; conditions: in vivo
[10] = Ratio of drug level in brain to plasma in CD rat at 30 mg/kg, po; assay type: ADME, organism-based; conditions: read-out: BPR
[11] = target: Glycogen synthase kinase-3 beta (Homo sapiens, UniProt P49841); experiment: Inhibition of GSK3beta (unknown origin)
Chain of Glycogen synthase kinase-3 beta (P49841 whole entry, canonical isoform): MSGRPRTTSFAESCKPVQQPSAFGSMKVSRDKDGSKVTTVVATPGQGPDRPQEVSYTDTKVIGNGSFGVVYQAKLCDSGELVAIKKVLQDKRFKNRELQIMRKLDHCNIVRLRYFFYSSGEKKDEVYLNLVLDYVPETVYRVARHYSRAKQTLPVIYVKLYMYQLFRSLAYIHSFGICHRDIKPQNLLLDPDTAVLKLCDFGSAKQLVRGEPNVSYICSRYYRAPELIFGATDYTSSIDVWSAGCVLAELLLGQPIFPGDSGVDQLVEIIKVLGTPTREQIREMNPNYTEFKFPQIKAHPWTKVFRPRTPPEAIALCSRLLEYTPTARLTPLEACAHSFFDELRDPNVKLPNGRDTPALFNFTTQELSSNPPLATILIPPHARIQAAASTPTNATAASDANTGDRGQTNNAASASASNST

[12] = target: Phosphatidylinositol 4,5-bisphosphate 3-kinase catalytic subunit gamma isoform (Homo sapiens, UniProt P48736); experiment: Inhibition of PI3Kgamma (unknown origin)
Chain of Phosphatidylinositol 4,5-bisphosphate 3-kinase catalytic subunit gamma isoform (P48736 whole entry, canonical isoform): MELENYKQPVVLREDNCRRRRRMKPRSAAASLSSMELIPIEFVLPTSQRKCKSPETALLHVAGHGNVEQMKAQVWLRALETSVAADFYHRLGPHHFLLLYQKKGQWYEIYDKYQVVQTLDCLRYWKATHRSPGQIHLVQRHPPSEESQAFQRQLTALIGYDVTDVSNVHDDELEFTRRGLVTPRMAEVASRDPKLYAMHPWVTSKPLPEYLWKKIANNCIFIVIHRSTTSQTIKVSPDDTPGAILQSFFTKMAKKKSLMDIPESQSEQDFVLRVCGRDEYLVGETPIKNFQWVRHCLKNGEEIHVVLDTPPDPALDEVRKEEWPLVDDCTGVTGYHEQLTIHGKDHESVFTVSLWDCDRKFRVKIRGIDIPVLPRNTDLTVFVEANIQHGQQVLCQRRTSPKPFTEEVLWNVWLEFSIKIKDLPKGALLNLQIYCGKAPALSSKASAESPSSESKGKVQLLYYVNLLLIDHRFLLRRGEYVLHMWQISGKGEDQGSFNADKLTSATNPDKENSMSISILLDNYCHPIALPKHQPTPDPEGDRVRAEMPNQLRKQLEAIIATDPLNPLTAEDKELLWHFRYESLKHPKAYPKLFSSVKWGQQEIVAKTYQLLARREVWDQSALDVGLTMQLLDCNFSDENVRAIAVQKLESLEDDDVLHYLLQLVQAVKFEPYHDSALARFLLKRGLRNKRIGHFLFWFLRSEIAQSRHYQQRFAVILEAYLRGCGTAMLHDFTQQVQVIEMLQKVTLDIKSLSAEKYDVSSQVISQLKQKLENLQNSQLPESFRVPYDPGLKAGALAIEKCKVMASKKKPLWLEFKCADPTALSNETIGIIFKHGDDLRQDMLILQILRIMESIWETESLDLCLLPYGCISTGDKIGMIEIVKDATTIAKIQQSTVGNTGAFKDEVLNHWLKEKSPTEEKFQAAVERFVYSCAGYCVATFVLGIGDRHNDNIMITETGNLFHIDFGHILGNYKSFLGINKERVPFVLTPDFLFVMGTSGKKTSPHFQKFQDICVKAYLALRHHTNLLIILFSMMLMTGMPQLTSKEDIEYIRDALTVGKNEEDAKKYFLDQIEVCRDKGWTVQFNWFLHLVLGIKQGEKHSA

[13] = system: Rattus norvegicus; experiment: Inhibition of ghrelin-induced food intake in Sprague-Dawley rat at 30 mg/kg, po administered 1 hr followed by ghrelin addition measured for 4 hrs relative to control; assay type: functional
[14] = system: Rattus norvegicus; experiment: Reduction of food intake in Sprague-Dawley rat at 30 mg/kg, po administered 1 hr measured for 4 hrs; assay type: ADME, organism-based; conditions: in vivo
[15] = Cmax in CD rat at 10 mg/kg, po; assay type: ADME, organism-based; parameters: dose 10 mg/kg, route oral; conditions: in vivo
[16] = Ratio of drug level in brain to plasma in CD rat at 10 mg/kg, po; assay type: ADME, organism-based; conditions: read-out: BPR

| IC50 [1] | IC50 [2] | solubility at 1 h [3] | IC50 [4] | IC50 [5] | IC50 ([6]; read-out: IC50) | IC50 ([6]; read-out: pIC50 (converted)) | IC50 [7] | IC50 [8] | Cmax [9] | Kp [10] | IC50 [11] | IC50 [12] | Cmax [15] | Kp [16] | SMILES | inhibition in vivo at 30 mg/kg [13] | Activity [14] |
| --- | --- | --- | --- | --- | --- | --- | --- | --- | --- | --- | --- | --- | --- | --- | --- | --- | --- |
| 100 to 251 nM | 7940 nM | 9 µM (≈ 3.95 µg/mL) | 20000 nM | > 31600 nM | > 10000 nM | > 10000 nM | > 10000 nM | > 10000 nM | – | – | – | – | – | – | Cc1cc(OCCN2CCOCC2)ccc1-c1cc2c(-c3ccc(C#N)cc3)ccnc2[nH]1 | – | – |
| 12.6 nM | 398 nM | 1 µM (≈ 0.451 µg/mL) | 7940 nM | 2510 nM | > 10000 nM | > 10000 nM | > 10000 nM | > 10000 nM | 127 ng/mL | 0.6 | – | – | – | – | Cc1ccc(CN2CCOCC2)cc1-c1cc2c(-c3ccc(C#N)c(C(C)C)c3)ccnc2[nH]1 | – | – |
| 0.794 to 7.94 nM | 63.1 nM | 4 µM (≈ 1.99 µg/mL) | 2000 nM | 2510 nM | – | 398 nM | – | – | 374 ng/mL | 0.6 | – | – | – | – | Cc1cc(OCCN2CCOCC2)ccc1-c1cc2c(-c3ccc(C(N)=O)c(C(C)C)c3)ccnc2[nH]1 | – | – |
| 79.4 to 398 nM | 2510 nM | 2 µM (≈ 0.817 µg/mL) | > 10000 nM | > 25100 nM | > 10000 nM | > 10000 nM | > 10000 nM | > 10000 nM | – | – | – | – | – | – | Cc1ccc(CN2CCOCC2)cc1-c1cc2c(-c3ccc(C#N)cc3)ccnc2[nH]1 | – | – |
| 6.31 nM | 501 nM | < 1 µM | > 10000 nM | > 25100 nM | > 10000 nM | > 10000 nM | > 10000 nM | > 10000 nM | 964 ng/mL | 0.9 | – | – | – | – | Cc1cc(OCCN2CCOCC2)ccc1-c1cc2c(-c3ccc(C#N)c(C(C)C)c3)ccnc2[nH]1 | 40% | Non-Toxic |
| 2 nM | 100 nM | 7 µM (≈ 2.88 µg/mL) | 2000 nM | 2510 nM | – | 794 nM | – | – | – | – | – | – | 35 ng/mL | 3.2 | COc1ccccc1-c1cc2c(-c3ccc(C(N)=O)c(C4CCCC4)c3)ccnc2[nH]1 | – | – |

Second part, the compound before the results:

| SMILES | IC50 [1] | IC50 [2] | solubility at 1 h [3] | IC50 [4] | IC50 [5] | IC50 ([6]; read-out: IC50) | IC50 ([6]; read-out: pIC50 (converted)) | IC50 [7] | IC50 [8] | Cmax [9] | Kp [10] | IC50 [11] | IC50 [12] | Cmax [15] | Kp [16] | inhibition in vivo at 30 mg/kg [13] | Activity [14] |
| --- | --- | --- | --- | --- | --- | --- | --- | --- | --- | --- | --- | --- | --- | --- | --- | --- | --- |
| COc1ccccc1Nc1nccc(-c2ccc(C(N)=O)cc2)n1 | 100 to 1260 nM | > 10000 nM | < 1 µM | 2000 nM | – | – | – | – | – | – | – | > 25100 nM | > 10000 nM | – | – | – | – |
| O=C(O)c1ccc(-c2ccnc(Nc3cccc(-c4ccccc4)c3)n2)cc1 | 7.94 to 100 nM | 7940 nM | 14 µM (≈ 5.14 µg/mL) | 398 nM | – | – | – | – | – | – | – | 398 nM | 12.6 nM | – | – | – | – |
| COc1ccc(-c2ccccc2)cc1Nc1nccc(-c2ccc(C(N)=O)cc2)n1 | 12.6 to 251 nM | > 10000 nM | 7 µM (≈ 2.78 µg/mL) | > 10000 nM | – | – | – | – | – | – | – | > 25100 nM | 7940 nM | – | – | – | – |
| COc1ccccc1Nc1ncc(Cl)c(-c2ccc(C(N)=O)c(C(C)C)c2)n1 | 158 to 1580 nM | > 10000 nM | 5 µM (≈ 1.98 µg/mL) | > 10000 nM | – | – | – | – | – | – | – | 20000 nM | 6310 nM | – | – | – | – |
| COc1ccccc1Nc1nccc(-c2ccc(C(N)=O)c(C(C)C)c2)n1 | 63.1 to 1580 nM | > 10000 nM | 10 µM (≈ 3.62 µg/mL) | 1580 nM | – | – | – | – | – | – | – | > 25100 nM | 2510 nM | – | – | – | – |
| Cc1ccc(-c2ccccc2)cc1Nc1nccc(-c2ccc(C(N)=O)cc2)n1 | 31.6 to 501 nM | 3980 nM | 4 µM (≈ 1.52 µg/mL) | > 10000 nM | – | – | – | – | – | – | – | > 25100 nM | > 10000 nM | – | – | – | – |
